{"data": "Experimental data of several laboratories", "target": "Sodium-dependent noradrenaline transporter (SLC6A2, Homo sapiens, UniProt P23975)"}
{"Compound": "COc1ccc(C(CN(C)C)C2(O)CCCCC2)cc1 (stereo not drawn)", "effect on": "transporter uptake", "action": "inhibitor", "cells": "HEK293", "concentration": "1 µM", "inhibition [%]": 28.8}
{"Compound": "CC(C)(C)c1ccc(C(=O)Nc2cc(Cl)c(-c3ccccc3)cc2C(=O)O)cc1", "effect on": "ligand displacement", "method": "radioligand", "concentration": "10 µM", "inhibition [%]": 91}
{"Compound": "O=C(Nc1cccnn1)N1CCN([C@@H]2CCOc3cc(C(F)(F)F)ccc32)CC1", "effect on": "ligand displacement", "concentration": "20 µM", "inhibition [%]": 15}
{"Compound": "CS(=O)(=O)N1CCCC(NC(=O)[C@H](CCC2CCCCC2)NC(=O)c2ccc(CNC(=O)c3cnc4ccccn34)cc2)C1 (stereo partly drawn)", "effect on": "cell-free assay", "concentration": "10 µM", "inhibition [%]": 3}
{"Compound": "COCc1c(-c2cc3cc(C)cc(OC)c3s2)c2c(N)ncnn2c1CN1CCNC(=O)C1", "effect on": "ligand displacement", "method": "radioligand", "concentration": "10 µM", "inhibition [%]": 47}
{"Compound": "Fc1ccc(C(OCCN2CCN(CCCc3ccccc3)CC2)c2ccc(F)cc2)cc1", "effect on": "transporter uptake", "action": "inhibitor", "cells": "HEK293", "concentration": "1 µM", "inhibition [%]": 89.9}
{"Compound": "Cc1noc([C@H]2C[C@@H](c3ccc(C(F)(F)F)cc3)CN(C(=O)N3CCS(=O)(=O)C3)C2)n1", "effect on": "cell-free assay", "concentration": "10 µM", "inhibition [%]": -20.2}
{"Compound": "Clc1ccc2c(C3CCN(CCc4c[nH]c5ccccc45)CC3)c[nH]c2c1", "effect on": "ligand displacement", "method": "radioligand", "concentration": "10 µM", "inhibition [%]": 90}
{"Compound": "CN(CCN1CCC(OC(=O)Nc2ccccc2-c2ccccc2)CC1)C(=O)c1ccc(CN2CCC(C(N)=O)CC2)cc1", "effect on": "ligand displacement", "method": "radioligand", "concentration": "1 µM", "inhibition [%]": 1}
{"Compound": "CC(C)N1CCC[C@H]1CNC(=O)c1cn(C2CCCC2)c(=O)c2c1c1ccccc1n2C", "effect on": "ligand displacement", "method": "radioligand", "concentration": "10 µM", "inhibition [%]": 28}
{"Compound": "COc1ccc(S(=O)(=O)N2CCCCC2)cc1C", "effect on": "ligand displacement", "method": "radioligand", "concentration": "10 µM", "inhibition [%]": "< 30"}
{"Compound": "CCN(CC)CCCC[C@H](NC(=O)[C@H](CC(C)C)NC(=O)[C@H](C)NC(=O)[C@H](Cc1ccccc1)NC(=O)c1ccc(C(C)(C)C)cc1)C(=O)N[C@@H](CO)C(=O)OC", "effect on": "ligand displacement", "method": "radioligand", "concentration": "10 µM", "inhibition [%]": -13}
